Data on 24 compounds can be found in PubChem BioAssay.

Test [1] can be described thus: S. cerevisiae growth inhibition in permissive medium (OD615), pilot counter-assay for S. cerevisiae lifespan shortening project, permissive growth control (AID 705;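 active means growth inhibition above 25% in both replicates, a cutoff set 3 SD above the mean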). The settings on record: OD615, 24 h, at 10 µM, hits give high values. The method in brief: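 Test system: Saccharomyces cerevisiae strain carrying genetically modified DeaD replicative-lifespan system; buffer or medium: SC raffinose/galactose permissive medium; dosing: one dose 10 µM, DMSO 0.25% final; times: 24 h exposure, 30 °C; measured by: OD at 615 nm; read-out basis: growth inhibition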

Test [2] can be described thus: S. cerevisiae growth inhibition in restrictive medium, OD615, pilot screen, restrictive growth control, yeast lifespan reduction project (AID 706;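 active means growth inhibition above a set limit, 3 SD over mean compound inhibition, in both replicates, cut at about 43% in these data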;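 further: modified DeaD lifespan yeast strain shifted to restrictive glucose medium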). To be noted: OD615, 48 h, at 10 µM, hits give high values. The method, boiled down: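 material = engineered S. cerevisiae DeaD strain | buffer or medium = glucose-based CSMM-D restrictive medium | dosing = one concentration, 10 µM final, 0.25% DMSO | schedule = 4 h pre-growth plus 48 h compound exposure, 30 °C | detection = OD615 absorbance reading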

Test [3] can be described thus: doxorubicin toxicity protection in MRP-1 cells – H69AR cells, CellTiter-Glo, duplicate, MRP-1 activator project, pilot screen (AID 807).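 Further: compound pretreatment 18-22 h then 72 h combined with doxorubicin; 0% = doxorubicin alone and 100% = vehicle without doxorubicin.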 The settings on record: H69AR viability with doxorubicin, CellTiter-Glo luminescence; at 10 µM; hits give high values.
Test [4] is described as follows: viability of HCT116 without oncogenic beta-catenin – human colon tumor cells, pilot screen (AID 823;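 active means cell viability at or below a set limit in both duplicate runs, the limit being the all-compound median minus 4 SD, cut at about 23% in these data, passing the limit was not always enough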;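 further: 0% = wells killed by 20 µM Hyamine and 100% = untreated DMSO cell wells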). To be noted: HCT116 beta-catenin knockout viability, CellTiter-Glo, 60 h; at 10 µM; hits give low values.
A short description of test [5]: viability of PTEN-null HCT116 cells – cell-based, HCT116 clonal line, CellTiter-Glo, pilot screen (AID 824;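 active means viability at or below 27.92% in each of two runs, the all-compound median minus 4 SD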;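 further: 0% = 20 µM Hyamine control and 100% = vehicle cell control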). To be noted: HCT116 PTEN-deleted viability, 60 h, at 10 µM, hits give low values.
The nature of test [6]: RAM pathway blockade in budding yeast – dse1pr::URA3 reporter, 5-FOA selection, pilot screen (AID 869;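 active means inhibition over a set limit, the all-compound mean plus 3 SD, in both replicate runs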;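 further: 0% = DMSO wells with no growth and 100% = 10 µM 1-NA-PP1 with full growth; RAM network block rescues cells from 5-FOA so hits raise OD615 growth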). The settings on record: S. cerevisiae dse1pr::URA3 5-FOA growth, OD615, 2 d; at 10 µM; hits give high values; strain carries analog-sensitive mutant Cbk1 kinase.
A short description of test [7]: RAM signaling pathway blockade in yeast – S. cerevisiae, Pdr1DBD-CYC8 efflux-inhibited sensitized strain, primary screen (AID 1298;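 active means RAM network inhibition above 8.4% in each of two replicates, 3 SD over the compound average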;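 further: 0% = DMSO untreated cells without growth and 100% = 10 µM 1-NA-PP1 full growth; higher means more yeast growth rescued from 5-FOA killing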). The settings on record: S. cerevisiae cbk1-as DSE1-URA3 strain, 5-FOA growth OD615, 2 d; at 50 µM; hits give high values.

Structures are written as SMILES. A number with no mark means an inactive call. Records with an inconclusive call do not appear. The source made the active and inactive calls.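 How the source made its calls, unless noted: active means viability increase at or above a cutoff of the median across tested compounds plus 3 SD (cut at about 8.5% in these data, passing the limit was not always enough); inconclusive means some gains above the cutoff, reason not given; inactive means the rest.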

In general, viability refers to a read-out of living cells in per cent, often relative to untreated cells. The term inhibition denotes the drop in the measured response relative to a control, in per cent. For the compound `COc1ccc(C2=NOC(C(=O)Nc3cc(C)nn3-c3ccccc3)C2)cc1OC` (stereo not drawn), the figures for the growth inhibition in test [1] and in test [2] were -14.9% and -31.2%, respectively. In test [3], the viability increase is -0.06%. Also, the viability in test [4] is 103%; in test [5], 97.1%. The inhibition in test [6] was 1.11%. Besides, the RAM network inhibition in test [7] was 1.36%.

With `CCO/C(C)=C1\C(=O)N(CC)c2ccccc21`, the growth inhibition in test [1] is -9.62%; in test [2], -5.21%. Also, in test [3], the viability increase was -1.57%. Further, the viability is 96.7% in test [4] and 97.2% in test [5]. Further, the inhibition in test [6] is -0.745%. In test [7], the RAM network inhibition was 2.08%.

In the case of `C=CCNc1ncnc2ccc(Br)cc12`, the growth inhibition in test [1] was 2.36%; in test [2], 9.25%. In addition, the viability increase in test [3] was -5.67%. In addition, the viability in test [4] is 84.1%; in test [5], 75.8%. Besides, the inhibition in test [6] was 1.87%. Moreover, in test [7], the RAM network inhibition was 4.09%.

Consider `COc1ccc(Cl)cc1C(=O)Nc1cc(=O)n(C)c(=O)n1C`, for which the values for the growth inhibition in test [1] and in test [2] were -16.1% and -29.6%, respectively. Also, the viability increase in test [3] is -1.06%. The viability is 102% in test [4] and 99.1% in test [5]. For the same compound, the inhibition in test [6] is 1.71%. The RAM network inhibition in test [7] is 2.2%.

Take `O=C(O)[C@@H](c1ccccc1)N1Cc2ccccc2C1=O`: the growth inhibition in test [1] is 2.66%; in test [2], -13.5%. In addition, the viability increase in test [3] was -0.32%. Besides, the viability in test [4] was 104%; in test [5], 96.7%. For the same compound, in test [6], the inhibition was 1.13%. The RAM network inhibition in test [7] was 1.56%.

Consider `CCc1ccccc1S(=O)(=O)Cc1ccc(C(=O)NCc2ccc3c(c2)OCO3)o1`, for which the growth inhibition in test [1] was -12%; in test [2] it was -13.8%. Also, the viability increase in test [3] is -2.5%. Also, the viability was 95.7% in test [4] and 91.1% in test [5]. Also, the inhibition in test [6] was 1.87%. Further, the RAM network inhibition in test [7] is 7.83%.

As to `CCCCOc1ccc(/C(N)=N/O)cc1`, the figures for the growth inhibition in test [1] and in test [2] were 7.3% and 0.775%, respectively. For the same compound, the viability increase in test [3] is -5.85%. The viability in test [4] is 93.5%; in test [5], 93.7%. The inhibition in test [6] is 0.44%. Also, in test [7], the RAM network inhibition is 1.83%.

For the compound `Cc1oc2cc(O)ccc2c(=O)c1N1C(=O)c2ccccc2C1=O`, the values for the growth inhibition in test [1] and in test [2] were -5.69% and 0.06%, respectively. Also, in test [3], the viability increase is 1.85%. In addition, the viability was 98.2% in test [4] and 99.8% in test [5]. Further, the inhibition in test [6] is 1.11%. The RAM network inhibition in test [7] was 1.15%.

As to `Cc1ccc(Nc2nc(N3CCOCC3)nc(N3CCOCC3)n2)cc1`, the growth inhibition is -16.7% in test [1] and -7.55% in test [2]. Also, the viability increase in test [3] was -2.57%. Moreover, the viability in test [4] is 64.2%; in test [5] it was 65.7%. Besides, the inhibition in test [6] was 1.06%. Further, the RAM network inhibition in test [7] is 2.07%.

For `CCSc1sccc1C1C(C#N)=C(N)N(c2cccnc2)C2=C1C(=O)CC(C)(C)C2` (stereo not drawn), the growth inhibition was -14.3% in test [1] and -6.69% in test [2]. Moreover, the viability increase in test [3] is -6.56%. Also, the viability in test [4] was 92.1%; in test [5], 93.2%. Besides, the inhibition in test [6] was 0.9%. The RAM network inhibition in test [7] is 12.4%.

On to `COc1cccc(N2CCN(C(=O)c3ccc4nc(N5CCCCC5)sc4c3)CC2)c1`, for which the growth inhibition in test [1] is -4.55%; in test [2], 3.63%. For the same compound, in test [3], the viability increase is 0.85%. Moreover, the values for the viability in test [4] and in test [5] were 89.1% and 79.2%, respectively. Moreover, the inhibition in test [6] was 0.805%. In addition, in test [7], the RAM network inhibition was 6.67%.

Regarding `Nc1nc2n(n1)C(c1ccco1)CC(c1ccc(F)cc1)N2` (stereo not drawn), the growth inhibition in test [1] is -0.245%; in test [2], 11.6%. Further, in test [3], the viability increase is 1.69%. Besides, the viability in test [4] is 98.4%; in test [5], 101%. The inhibition in test [6] was 0.45%. In test [7], the RAM network inhibition was 4.49%.

On to `O=C(O)C1C2C=CC(C2)C1C(=O)NCCc1cccc(Cl)c1` (stereo not drawn), for which the values for the growth inhibition in test [1] and in test [2] were -2.6% and 3.11%, respectively. Moreover, in test [3], the viability increase was -1.41%. Besides, the viability in test [4] is 104%; in test [5] it was 94.7%. For the same compound, in test [6], the inhibition was 0.045%. The RAM network inhibition in test [7] is 2.92%.

In the case of `NC(=O)c1ccsc1NC(=O)c1ccc(S(=O)(=O)N2CCCCC2)cc1`, the growth inhibition in test [1] was -4.08%; in test [2], -4.94%. The viability increase in test [3] was -0.57%. The figures for the viability in test [4] and in test [5] were 71.9% and 58.3%, respectively. In addition, the inhibition in test [6] was 1.47%. For the same compound, in test [7], the RAM network inhibition was 2.41%.

Regarding `CCOC(=O)N1CCN(C(=O)CS(=O)Cc2nc(-c3cccc(C)c3)oc2C)CC1` (stereo not drawn), the values for the growth inhibition in test [1] and in test [2] were -10.5% and -16.8%, respectively. The viability increase in test [3] was -1.34%. Moreover, the values for the viability in test [4] and in test [5] were 104% and 100%, respectively. For the same compound, the inhibition in test [6] is 1.69%. The RAM network inhibition in test [7] was 1.11%.

As to `Cn1c(Cn2c(=O)sc3ccccc32)nnc1SCC(=O)NCC1CCCO1` (stereo not drawn), the results for the growth inhibition in test [1] and in test [2] were -6.81% and -7.68%, respectively. In addition, in test [3], the viability increase was -1.15%. Besides, the viability in test [4] is 99.3%; in test [5] it was 90%. In addition, in test [6], the inhibition was 0.85%. In addition, the RAM network inhibition in test [7] was 2.22%.

In the case of `O=C(c1ccccc1)c1ccc2nc(N3CCCCC3)c3nncn3c2c1`, the growth inhibition in test [1] is 12.4%; in test [2], 57.7% (active). Moreover, the viability increase in test [3] is -3.48%. For the same compound, the viability in test [4] was 45.4%; in test [5], 56.4%. Moreover, the inhibition in test [6] is 2.53%. For the same compound, the RAM network inhibition in test [7] was 4.08%.

Regarding `Cc1ccc(C)c(NC(=O)CSc2nc3c(c(=O)n2C)SC(C)C3)c1` (stereo not drawn), the growth inhibition in test [1] is -3.99%; in test [2] it was -8.3%. In test [3], the viability increase is -3.24%. The results for the viability in test [4] and in test [5] were 83.2% and 90.8%, respectively. For the same compound, the inhibition in test [6] was 0.5%. In addition, the RAM network inhibition in test [7] was 3.86%.

Regarding `CC1(C)C(c2ccccc2)=[N+]([O-])CN1O`, the growth inhibition was 1.85% in test [1] and 9.78% in test [2]. The viability increase in test [3] is -2.5%. For the same compound, the figures for the viability in test [4] and in test [5] were 107% and 96.3%, respectively. Also, in test [6], the inhibition was -0.14%. Also, the RAM network inhibition in test [7] was -0.11%.

With `O=C1C2=C(SCCS2)C(=O)N1CCCO`, the growth inhibition in test [1] is -1.38%; in test [2], -3.45%. Besides, the viability increase in test [3] is 0.11%. The viability was 98.9% in test [4] and 97.9% in test [5]. Besides, the inhibition in test [6] was -0.095%. The RAM network inhibition in test [7] is 3.67%.

As for `O=C(Cc1ccccc1)n1nc(-c2ccccc2)nc1NCc1ccco1`, the growth inhibition in test [1] was -16.6%; in test [2] it was -14.8%. Further, in test [3], the viability increase was -2.03%. Besides, the figures for the viability in test [4] and in test [5] were 99.5% and 98.1%, respectively. In addition, the inhibition in test [6] was 1.27%. In addition, the RAM network inhibition in test [7] is 4.38%.

Regarding `O=C(NC1CC1)c1ccc(CS(=O)(=O)c2c(Cl)cccc2Cl)o1`, the growth inhibition in test [1] was 3.79%; in test [2], -6.65%. Further, in test [3], the viability increase is -2.96%. For the same compound, the viability in test [4] was 105%; in test [5], 97.4%. For the same compound, in test [6], the inhibition is 0.475%. In test [7], the RAM network inhibition was 4.31%.

Consider `O=C(Cn1cc2c(n1)CCCC2)NCCCN1CCCC1`, for which the values for the growth inhibition in test [1] and in test [2] were -3.79% and 4.09%, respectively. Besides, the viability increase in test [3] was 0.07%. Besides, the viability is 105% in test [4] and 99.3% in test [5]. For the same compound, the inhibition in test [6] is -0.37%. Also, in test [7], the RAM network inhibition is 1.62%.

In the case of `Cc1ccccc1CSc1nnc(Cn2c(=O)sc3ccccc32)n1C`, the growth inhibition in test [1] was -9.17%; in test [2], 11.4%. Moreover, the viability increase in test [3] was 1.46%. For the same compound, the figures for the viability in test [4] and in test [5] were 95.6% and 98.5%, respectively. For the same compound, the inhibition in test [6] was 1.81%. Besides, the RAM network inhibition in test [7] was 6.66%.
